# Reference: ChEMBL document CHEMBL4665875, “Synthesis, biological evaluation and in silico modeling of novel pan-genotypic NS5A inhibitors” (Bioorg Med Chem, 2020)
# What was measured:
# [1] = Cytotoxicity against HCV genotype 1b NS5A infected human HuH7 cells assessed as reduction in cell viability measured after 72 hrs by CellTiter-Glo assay; conditions: HuH7 cells infected with HCV genotype 1b NS5A
# [2] = MRT (0 to infinity) in Sprague-Dawley rat at 10 mg/kg, po measured after 24 hrs by LC-MS/MS analysis; type: ADME, organism-based; conditions: in vivo
# Procedure, shortened: (§1)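 Male Sprague-Dawley rats (8–10 weeks), jugular-vein catheterized and fasted 12 h with water available. Oral dose of 10 mg/kg given in 0.5% methyl cellulose. Blood taken into EDTA at 15, 30 min and 1, 2, 4, 8 and 24 h. Plasma protein-precipitated with acetonitrile containing tolbutamide internal standard, held at −20 °C for 15 min, centrifuged, then analysed by LC-MS/MS.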
# [3] = MRTlast in Sprague-Dawley rat at 2 mg/kg, iv measured after 24 hrs by LC-MS/MS analysis; type: ADME, organism-based; conditions: in vivo
# Procedure, shortened: (§2)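 Male Sprague-Dawley rats (8–10 weeks), jugular-vein catheterized and fasted 12 h with water available. Intravenous dose of 2 mg/kg given in 10% DMSO/10% Solutol/80% 0.05 M N-methylglucamine. Blood taken into EDTA at 5, 15, 30 min and 1, 2, 4, 8 and 24 h. Plasma precipitated with acetonitrile plus tolbutamide internal standard, then analysed by LC-MS/MS.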
# [4] = Cmax in Sprague-Dawley rat at 2 mg/kg, iv measured after 24 hrs by LC-MS/MS analysis; type: ADME, organism-based; set-up: route intravenous, dose 2 mg/kg, time 24 hrs; conditions: in vivo
# Procedure, shortened: as §2
# [5] = Tmax in Sprague-Dawley rat at 2 mg/kg, iv measured after 24 hrs by LC-MS/MS analysis; type: ADME, organism-based; conditions: in vivo
# Procedure, shortened: as §2
# [6] = AUC (0 to infinity) in Sprague-Dawley rat at 10 mg/kg, po measured after 24 hrs by LC-MS/MS analysis; type: ADME, organism-based; set-up: route oral, time 24 hrs, dose 10 mg/kg; conditions: Sprague-Dawley, in vivo
# Procedure, shortened: as §1
# [7] = Tmax in Sprague-Dawley rat at 10 mg/kg, po measured after 24 hrs by LC-MS/MS analysis; type: ADME, organism-based; conditions: Sprague-Dawley, in vivo, read-out: Tmax
# Procedure, shortened: as §1
# [8] = Half life in Sprague-Dawley rat at 10 mg/kg, po measured after 24 hrs by LC-MS/MS analysis; type: ADME, organism-based; conditions: Sprague-Dawley, in vivo
# Procedure, shortened: as §1
# [9] = Half life in Sprague-Dawley rat at 2 mg/kg, iv measured after 24 hrs by LC-MS/MS analysis; type: ADME, organism-based; conditions: in vivo
# Procedure, shortened: as §2
# [10] = Cmax in Sprague-Dawley rat at 10 mg/kg, po measured after 24 hrs by LC-MS/MS analysis; type: ADME, organism-based; set-up: route oral, time 24 hrs, dose 10 mg/kg; conditions: Sprague-Dawley, in vivo, read-out: Cmax
# Procedure, shortened: as §1
# [11] = MRTlast in Sprague-Dawley rat at 10 mg/kg, po measured after 24 hrs by LC-MS/MS analysis; type: ADME, organism-based; conditions: in vivo
# Procedure, shortened: as §1
# [12] = AUC (0 to infinity) in Sprague-Dawley rat at 2 mg/kg, iv measured after 24 hrs by LC-MS/MS analysis; type: ADME, organism-based; set-up: route intravenous, dose 2 mg/kg, time 24 hrs; conditions: in vivo
# Procedure, shortened: as §2
# [13] = AUClast in Sprague-Dawley rat at 2 mg/kg, iv measured after 24 hrs by LC-MS/MS analysis; type: ADME, organism-based; set-up: route intravenous, time 24 hrs, dose 2 mg/kg; conditions: in vivo
# Procedure, shortened: as §2
# [14] = Oral bioavailability in Sprague-Dawley rat at 10 mg/kg, po measured after 24 hrs by LC-MS/MS analysis; type: ADME, organism-based; conditions: in vivo
# Procedure, shortened: as §1
# [15] = AUClast in Sprague-Dawley rat at 10 mg/kg, po measured after 24 hrs by LC-MS/MS analysis; type: ADME, organism-based; set-up: route oral, dose 10 mg/kg, time 24 hrs; conditions: in vivo
# Procedure, shortened: as §1
# [16] = MRT (0 to infinity) in Sprague-Dawley rat at 2 mg/kg, iv measured after 24 hrs by LC-MS/MS analysis; type: ADME, organism-based; conditions: in vivo
# Procedure, shortened: as §2
# [17] = molecular target: T1, Nonstructural protein 5A (Hepatitis C virus) (UniProt Q5L478); experiment: Potency index, ratio of AV-4025 IC50 to test compound IC50 for inhibition of HCV genotype 3a NS5A infected in Huh7 cells assessed as reduction in viral replication incubated 3 days and measured by bright Glo-luciferase reporter gene assay; type: cell-based; conditions: Hepatitis C virus subtype 3a; time 3.0 day
# T1 sequence (whole entry): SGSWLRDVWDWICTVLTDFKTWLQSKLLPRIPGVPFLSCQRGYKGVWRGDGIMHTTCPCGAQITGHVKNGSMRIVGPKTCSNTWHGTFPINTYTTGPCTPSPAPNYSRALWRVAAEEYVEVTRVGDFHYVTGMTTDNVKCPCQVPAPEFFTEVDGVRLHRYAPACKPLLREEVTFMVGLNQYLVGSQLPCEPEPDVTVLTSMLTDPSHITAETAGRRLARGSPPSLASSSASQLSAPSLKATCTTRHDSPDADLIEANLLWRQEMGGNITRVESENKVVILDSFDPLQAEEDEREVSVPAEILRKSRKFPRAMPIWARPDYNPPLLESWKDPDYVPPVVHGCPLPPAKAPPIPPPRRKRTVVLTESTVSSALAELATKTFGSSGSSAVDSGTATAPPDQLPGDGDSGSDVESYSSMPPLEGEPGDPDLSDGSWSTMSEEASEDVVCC
smiles,measurement,setting,value
COC(=O)N[C@H](C(=O)N1CCC[C@H]1c1ncc(C#CC#Cc2ccc(-c3cnc([C@@H]4CCCN4C(=O)[C@@H](NC(=O)OC)C(C)C)[nH]3)cc2-c2cccc(-c3ccccc3)c2)[nH]1)C(C)C,CC50 at 72 h,[1],> 10 µM
COC(=O)N[C@H](C(=O)N1CCC[C@H]1c1ncc(C#CC#Cc2ccc(-c3cnc([C@@H]4CCCN4C(=O)[C@@H](NC(=O)OC)C(C)C)[nH]3)cc2-c2ccccc2)[nH]1)C(C)C,CC50 at 72 h,[1],> 10 µM
COC(=O)N[C@H](C(=O)N1CCC[C@H]1c1ncc(C#CC#Cc2c(C)cc(-c3cnc([C@@H]4CCCN4C(=O)[C@@H](NC(=O)OC)C(C)C)[nH]3)cc2-c2ccccc2)[nH]1)C(C)C,CC50 at 72 h,[1],> 10 µM
COC(=O)N[C@H](C(=O)N1CCC[C@H]1c1ncc(-c2ccc(C#CC#Cc3cnc([C@@H]4CCCN4C(=O)[C@@H](NC(=O)OC)C(C)C)[nH]3)cc2)[nH]1)c1ccccc1,CC50 at 72 h,[1],> 10 µM
COC(=O)N[C@H](C(=O)N1CCC[C@H]1c1ncc(-c2ccc(C#CC#Cc3cnc([C@@H]4CCCN4C(=O)[C@H](NC(=O)OC)c4ccccc4)[nH]3)c(-c3ccccc3)c2)[nH]1)C(C)C.Cl.Cl,MRT inf,[2],3.1 h
same,MRT last at 24 h,[3],1.2 h
same,CC50 at 72 h,[1],> 10 µM
same,Cmax,[4],7760 ng/mL
same,Tmax,[5],4.98 min
same,AUC(0-inf),[6],13100 ng·h/mL
same,Tmax,[7],2 h
same,half-life,[8],1.6 h
same,half-life,[9],1.2 h
same,Cmax,[10],2980 ng/mL
same,MRT last at 24 h,[11],2.8 h
same,AUC(0-inf),[12],8330 ng·h/mL
same,AUC(0-t) at 24 h,[13],8260 ng·h/mL
same,bioavailability,[14],31%
same,AUC(0-t) at 24 h,[15],12600 ng·h/mL
same,MRT inf,[16],1.3 h
COC(=O)N[C@H](C(=O)N1CCC[C@H]1c1ncc(-c2ccc(C#CC#Cc3cnc([C@@H]4CCCN4C(=O)[C@H](NC(=O)OC)c4ccccc4)[nH]3)c(-c3cccc(C(C)(C)C)c3)c2)[nH]1)C(C)C,CC50 at 72 h,[1],> 10 µM
COC(=O)N[C@H](C(=O)N1CCC[C@H]1c1ncc(-c2ccc(C#CC#Cc3cnc([C@@H]4CCCN4C(=O)[C@H](NC(=O)OC)c4ccccc4)[nH]3)c(Sc3ccccc3)c2)[nH]1)C(C)C,CC50 at 72 h,[1],> 10 µM
COC(=O)N[C@H](C(=O)N1CCC[C@H]1c1ncc(C#CC#Cc2ccc(-c3cnc([C@@H]4CCCN4C(=O)[C@@H](NC(=O)OC)C(C)C)[nH]3)cc2-c2ccc(C(C)(C)C)cc2)[nH]1)C(C)C,CC50 at 72 h,[1],> 10 µM
COC(=O)N[C@H](C(=O)N1CCC[C@H]1c1ncc(-c2ccc(C#CC#Cc3cnc([C@@H]4CCCN4C(=O)[C@H](NC(=O)OC)c4ccccc4)[nH]3)c(Oc3ccccc3)c2)[nH]1)C(C)C,CC50 at 72 h,[1],> 10 µM
COC(=O)N[C@H](C(=O)N1CCC[C@H]1c1ncc(C#CC#Cc2ccc(-c3cnc([C@@H]4CCCN4C(=O)[C@@H](NC(=O)OC)C(C)C)[nH]3)cc2)[nH]1)c1ccccc1,CC50 at 72 h,[1],> 10 µM
COC(=O)N[C@H](C(=O)N1CCC[C@H]1c1ncc(-c2cc(C)c(C#CC#Cc3cnc([C@@H]4CCCN4C(=O)[C@H](NC(=O)OC)c4ccccc4)[nH]3)c(-c3ccccc3)c2)[nH]1)C(C)C,CC50 at 72 h,[1],> 10 µM
COC(=O)N[C@H](C(=O)N1CCC[C@H]1c1ncc(-c2ccc(C#CC#Cc3cnc([C@@H]4CCCN4C(=O)[C@H](NC(=O)OC)c4ccccc4)[nH]3)c(-c3ccc(N(C)C)cc3)c2)[nH]1)C(C)C,CC50 at 72 h,[1],> 10 µM
"COC(=O)NC(C(=O)N1CCC[C@H]1c1ncc(-c2ccc(C#CC#Cc3cnc([C@@H]4CCCN4C(=O)C(NC(=O)OC)C(C)C)[nH]3)cc2)[nH]1)c1ccccc1 (single isomer, unassigned)",CC50 at 72 h,[1],> 10 µM
same,Ratio IC50,[17],6.8
